Experimental findings from ChEMBL document CHEMBL1152148, “Exploring 8-benzyl pteridine-6,7-diones as inhibitors of glutamate racemase (MurI) in gram-positive bacteria” (Bioorg Med Chem Lett, 2008) are described below.

One data set has as its target T1, Glutamate racemase (Enterococcus faecalis (strain ATCC 700802 / V583), UniProt Q836J0).
T1 sequence (Q836J0 whole entry): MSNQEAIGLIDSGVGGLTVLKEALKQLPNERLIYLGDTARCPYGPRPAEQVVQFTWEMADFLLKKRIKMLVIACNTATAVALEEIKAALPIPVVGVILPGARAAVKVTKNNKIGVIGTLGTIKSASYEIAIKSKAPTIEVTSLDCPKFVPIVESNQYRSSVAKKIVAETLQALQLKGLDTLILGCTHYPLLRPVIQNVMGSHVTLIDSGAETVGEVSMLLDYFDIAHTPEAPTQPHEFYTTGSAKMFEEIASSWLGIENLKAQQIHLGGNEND
Briefly: Inhibition of Enterococcus faecalis murI assessed as effect on conversion of D-glutamate to L-glutamate at pH 8.0 by HPLC. In outline: (§1)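 IC50 determined against the MurI isozyme at pH 8 in Tris buffer containing polyethylene glycol, dithiothreitol and D-glutamate substrate. Conversion of D- to L-glutamate was followed by HPLC, with chiral separation of the glutamate enantiomers on a D-penicillamine column.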

Data set [1] can be described thus: Inhibition of Staphylococcus aureus murI assessed as effect on conversion of D-glutamate to L-glutamate at pH 8.0 by HPLC. A digest of the protocol: as §1
Data set [2] can be described thus: Solubility in Tris buffer at pH 8.0 by nephelometry. Format: physicochemical. A digest of the protocol:
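Solubility was determined by nephelometry in the assay medium.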

The next data set has as its system Staphylococcus aureus. Briefly: Antibacterial activity against Staphylococcus aureus by NCCLS method. Format: functional.
Data set [3] can be described thus: Inhibition of Enterococcus faecium murI assessed as effect on conversion of D-glutamate to L-glutamate at pH 8.0 by HPLC.

Usually IC50 stands for the midpoint of a concentration-inhibition curve. By solubility (kinetic) is commonly meant the concentration staying in solution when a stock, usually in DMSO, is diluted into the medium. Usually MIC stands for the lowest concentration that inhibits growth of the organism. A lower MIC goes with inhibition by little substance.

≈ marks a conversion by molar mass, not a printed value.

As for `CCCCSc1nc(N)c2[nH]c(=O)c(=O)n(Cc3ccccc3)c2n1`, the IC50 at Glutamate racemase came out at 2400 nM; in data set [1] it was 6.4 µM. In data set [2], this compound yielded a solubility (kinetic) of 25 µM (≈ 8.94 µg/mL). Also, in the data set on Staphylococcus aureus, the MIC is greater than 64 µg/mL.

For `CCCCSc1nc(N)c2[nH]c(=O)c(=O)n(Cc3cc(OC)cc(OC)c3)c2n1`, the results for the IC50 (on Glutamate racemase; in data set [1]) were 1700 nM and 14 µM, respectively. Also, the kinetic solubility in data set [2] is 50 µM (≈ 20.9 µg/mL). Also, in the data set on Staphylococcus aureus, the MIC is greater than 64 µg/mL.

Turning to `CCCCSc1nc(NCCN2CCOCC2)c2[nH]c(=O)c(=O)n(Cc3ccc(F)cc3)c2n1`, the IC50 at Glutamate racemase was 2500 nM; in data set [1] it was 25 µM. Besides, the kinetic solubility in data set [2] is 50 µM (≈ 24.4 µg/mL). The MIC in the data set with Staphylococcus aureus worked out at 64 µg/mL (≈ 131 µM).

For the compound `CCCCSc1nc(N)c2[nH]c(=O)c(=O)n(CCCC)c2n1`, the IC50 at Glutamate racemase turned out to be 11000 nM. This compound also showed a kinetic solubility in data set [2] of 25 µM (≈ 8.09 µg/mL). In the data set on Staphylococcus aureus, this compound had an MIC greater than 64 µg/mL.

Take `CCCCSc1nc(NC)c2[nH]c(=O)c(=O)n(Cc3ccc(F)cc3)c2n1`: the IC50 at Glutamate racemase is 900 nM; in data set [1], 3.8 µM. Besides, the solubility (kinetic) in data set [2] amounted to 25 µM (≈ 9.74 µg/mL). Further, inhibition of growth against Staphylococcus aureus (MIC) required 8 µg/mL (≈ 20.5 µM).

With `CCCCSc1nc(N2CC(O)C2)c2[nH]c(=O)c(=O)n(Cc3ccc(F)cc3)c2n1`, the IC50 on Glutamate racemase amounted to 2100 nM; in data set [1], 4 µM. Also, the solubility (kinetic) in data set [2] amounted to 1.6 µM (≈ 0.69 µg/mL). This compound also came in with an MIC with Staphylococcus aureus greater than 64 µg/mL.

`Nc1nc(SC2CCCC2)nc2c1[nH]c(=O)c(=O)n2Cc1ccccc1`: the IC50 turned out to be 1900 nM at Glutamate racemase and 52 µM in data set [1]. In data set [2], this compound came in with a solubility (kinetic) of 12 µM (≈ 4.43 µg/mL). Besides, the MIC against Staphylococcus aureus was greater than 64 µg/mL.

Regarding `CCCCSc1nc(N(C)C)c2[nH]c(=O)c(=O)n(Cc3ccc(F)cc3)c2n1`, at Glutamate racemase, the IC50 came to 1100 nM. Further, the kinetic solubility in data set [2] turned out to be 0.8 µM (≈ 0.323 µg/mL). The same compound returned an MIC in the data set on Staphylococcus aureus of 4 µg/mL (≈ 9.91 µM).

Turning to `CCCCSc1nc(N)c2[nH]c(=O)c(=O)n(Cc3ccc(Cl)c(Cl)c3)c2n1`, the IC50 on Glutamate racemase was 650 nM; in data set [1], less than 1.5 µM. In data set [2], this compound displayed a kinetic solubility of 3.1 µM (≈ 1.32 µg/mL). Moreover, in the data set with Staphylococcus aureus, the MIC is greater than 64 µg/mL.

Regarding `CCCCSc1nc(N)c2[nH]c(=O)c(=O)n(Cc3c(F)cccc3F)c2n1`, the IC50 at Glutamate racemase came to 1500 nM; in data set [1], 3.1 µM. In data set [2], this compound returned a solubility (kinetic) of 50 µM (≈ 19.7 µg/mL). Also, the MIC with Staphylococcus aureus is greater than 64 µg/mL.

On to `CCCCSc1nc(N2CCN(C)CC2)c2[nH]c(=O)c(=O)n(Cc3ccc(F)cc3)c2n1`, for which the IC50 amounted to 6100 nM on Glutamate racemase and 21 µM in data set [1]. Further, in data set [2], the solubility (kinetic) came to 25 µM (≈ 11.5 µg/mL). In the data set on Staphylococcus aureus, this compound had an MIC of 16 µg/mL (≈ 34.9 µM).

`CCCCSc1nc(N)c2ncn(Cc3ccc([N+](=O)[O-])cc3)c2n1`: the figures for the IC50 (at Glutamate racemase; in data set [3]; in data set [1]) were 7000 nM, 18 µM and greater than 400 µM, respectively. The kinetic solubility in data set [2] is 10 µM (≈ 3.58 µg/mL).

Regarding `CCCCSc1nc(N)c2[nH]c(=O)c(=O)n(Cc3ccc(F)cc3)c2n1`, the IC50 on Glutamate racemase was 3500 nM; in data set [1], 5.1 µM. Further, the solubility (kinetic) in data set [2] was 32 µM (≈ 12 µg/mL). Besides, in the data set on Staphylococcus aureus, the MIC is greater than 64 µg/mL.

As for `Nc1nc(SCc2ccccc2)nc2c1[nH]c(=O)c(=O)n2Cc1ccccc1`, the IC50 at Glutamate racemase was determined as 21000 nM; in data set [1], 7.6 µM. The solubility (kinetic) in data set [2] is 3 µM (≈ 1.17 µg/mL).

Turning to `Nc1nc(SCCc2ccccc2)nc2c1[nH]c(=O)c(=O)n2Cc1ccccc1`, the values for the IC50 (on Glutamate racemase; in data set [1]) were 50000 nM and 11 µM, respectively. The compound also gave a kinetic solubility in data set [2] of 3 µM (≈ 1.22 µg/mL).
